From ChEMBL document CHEMBL3351296, “Synthesis, antioxidant and photoprotection activities of hybrid derivatives useful to prevent skin cancer” (Bioorg Med Chem, 2014)

Columns and labels:
[1] = Antioxidant activity of the compound assessed as reduction in absorbance of DPPH after 60 mins incubation at 1000 uM by DPPH radical scavenging /microplate assay; format: physicochemical; conditions: 1 h
In short: (§1)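 DPPH radical prepared in methanol. Test compounds and standards made as 10 mM DMSO stocks, diluted in methanol, and tested at […]; final DMSO […]. Samples mixed with DPPH in triplicate, kept at 37 °C protected from light, and read at 519 nm after 30 and 60 min. % scavenging = (Abs control − Abs sample)/Abs control × 100.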

[2] = Antioxidant activity of the compound assessed as reduction in absorbance of DPPH after 60 mins incubation at 300 uM by DPPH radical scavenging /microplate assay; format: physicochemical; conditions: 1 h; in short: as §1
[3] = Antioxidant activity of the compound assessed as reduction in absorbance of DPPH after 60 mins incubation at 100 uM by DPPH radical scavenging /microplate assay; format: physicochemical; conditions: 1 h; in short: as §1
[4] = Antioxidant activity of the compound assessed as reduction in absorbance of DPPH after 60 mins incubation at 35 uM by DPPH radical scavenging /microplate assay; format: physicochemical; conditions: 1 h; in short: as §1
[5] = In vitro photoprotection of the compound assessed as sun protection factor by Optometric 290S analyzer
In short: (§2)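 Transmittance scans were taken from 290 to 400 nm at 2 nm intervals and compared against a reference scan. SPF, UVA protection factor and UVA/UVB ratio were calculated from the transmittance data.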

[6] = In vitro photoprotection of the compound assessed as UVA protection factor by Optometric 290S analyzer; in short: as §2
[7] = In vitro photoprotection of the compound assessed as UVA to UVB ratio by Optometric 290S analyzer; in short: as §2
[8] = Antioxidant activity of the compound assessed as reduction in absorbance of DPPH after 60 mins incubation by DPPH radical scavenging /microplate assay; format: physicochemical; in short: as §1

SMILES	inhibition (INH) [1] [%]	inhibition (INH) [2] [%]	inhibition (INH) [3] [%]	inhibition (INH) [4] [%]	IC50 [8] [µM]	SPF [5]	UVAPF [6]	Ratio [7]
COc1ccc(/C=C/C=N/NC(=O)c2ccc(C(C)(C)C)cc2)cc1	-7.1	-5.6	-8.3	-6.6	–	4	4	1
COc1ccc(C(=O)CC(=O)c2ccc(C(C)(C)C)cc2)cc1	–	–	–	–	–	–	39	1.8
COc1ccc(C(=O)c2ccccc2)c(O)c1	–	–	–	–	–	1	–	0.6
CC(C)(C)c1ccc(C(=O)N/N=C/c2cc(O)cc(O)c2)cc1	31.3	20.1	10.9	7	–	4	3	0.6
COc1cc(/C=C/C=N/NC(=O)c2ccc(C(C)(C)C)cc2)ccc1O	76.1	75.1	45.6	20	110	2	2	1.1
CCCCC(CC)COC(=O)C=Cc1ccc(OC)cc1 (configuration not stated)	–	–	–	–	–	13	–	–
COc1cc(/C=C/C=N/NC(=O)c2ccc(O)cc2)ccc1O	75.5	77.2	56.7	34.8	88.2	2	2	1.2
CC(C)(C)c1ccc(C(=O)N/N=C/c2ccc(O)cc2)cc1	38.7	28.9	15	10.2	–	2	2	0.8

More lines, main results first:

inhibition (INH) [1] [%]	inhibition (INH) [2] [%]	inhibition (INH) [3] [%]	inhibition (INH) [4] [%]	IC50 [8] [µM]	SMILES	SPF [5]	UVAPF [6]	Ratio [7]
34.2	26.5	11.2	5.6	–	O=C(N/N=C/c1cc(O)cc(O)c1)c1ccc(O)cc1	5	4	0.6
73.8	71.3	45.5	20.5	110	Oc1ccc(/C=C/c2cc(O)cc(O)c2)cc1 [RESVERATROL]	2	2	0.6
81.2	80.7	77.9	18.8	64.2	O=C1O[C@H]([C@@H](O)CO)C(O)=C1O [ASCORBIC ACID]	–	–	–
2.8	-2.6	-1.5	-3.4	–	COc1ccc(/C=C/C=N/NC(=O)c2ccc(O)cc2)cc1	2	2	1.1
65	54.4	38	18.4	275	O=C(N/N=C/c1ccc(O)cc1)c1ccc(O)cc1	3	2	0.8
